Marks after values point to notes of the source that are not given here.
Key:
[1] = tested on: patients with relapsed and/or refractory lymphoma or MM; assay: Phase I dose escalation: MTD and DLT determination; assay type: in vivo
NQO1 = assay: Whole blood reverse-transcriptase-PCR of NRF-2-regulated genes; assay type: in vivo, human; details: approximate
Method in brief: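 Whole blood was collected in PAXgene tubes at screening, at baseline and during cycle 1. Schedule A: day 1 at 4 and 8 h, day 2 pre-dose, day 5. Schedule B: days 1 and 11 at 4, 8 and 23 h, pre-dose days 4 and 11, day 15. Eight genes were assayed by RT-PCR, with ΔCt against four housekeeping genes (18S, B2M, RPLP0, UBC). Percent change = (2^−(post ΔCt − baseline ΔCt) − 1) × 100. Undetermined Ct was set to 40.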

[2] = tested on: patients with AML and myelodysplastic syndromes (MDS); details: same dosing as schedule B (days 1, 4, 8, 11); cited from earlier work
[3] = Plasma pharmacokinetics, cycle 1; details: human, in vivo

SMILES: NS(=O)(=O)OC[C@@H]1C[C@@H](n2ccc3c(N[C@H]4CCc5ccccc54)ncnc32)C[C@@H]1O [pevonedistat]
- DLTs at 261 mg/m^2 ([1]; in vivo): no DLTs were observed
- Maximum tolerated dose (MTD) ([1]; schedule A: IV days 1, 2, 8, 9 of 21-day cycles): 110 mg/m^2
- NQO1 expression in whole blood, maximal change from baseline (NQO1; doses of 25–83 mg/m^2, cycle 1 day 1): 250% to 400%
- NQO1 expression in whole blood, maximal change from baseline (NQO1; doses of 110–261 mg/m^2, cycle 1 day 1): 700% to 800%
- MTD in AML/MDS patients [2]: 83 mg/m^2
- Dose proportionality of mean Cmax and AUC0–24hr [3]: approximate dose-proportional increases
- Cmax ([3]; 110 mg/m2): 1683 (28) ng/mL
- Tmax ([3]; 110 mg/m2): 1.08 h
- Cmax ([3]; 110 mg/m2, Cmax): 1500 ng/mL
- Tmax ([3]; 110 mg/m2, Tmax): 1.02 h
- AUC0-τ ([3]; 196 mg/m2): 12,367 (13) ^c nghr/mL
- Cmax ([3]; 196 mg/m2): 3751 (53) ng/mL
- Mean plasma elimination half-life ([3]; 196 mg/m2): 8.5 h
- Tmax ([3]; 196 mg/m2): 1.02 (0.9– 1.1) hr
- clearance ([3]; 196 mg/m2): 472 mL/min
- Cmax ([3]; 196 mg/m2, Cmax): 4560 ng/mL
- half-life ([3]; 196 mg/m2, Mean plasma elimination half-life): ~8.5 h
- half-life ([3]; 196 mg/m2, Plasma elimination half-life, range): 7.7 to 9.1 h
- Tmax ([3]; 196 mg/m2, Tmax): 1.1 h
- half-life ([3]; 196 mg/m2, t½ (terminal disposition half-life)): 8.5 h

— article PMC5694347 (Clinical cancer research : an official journal of the …, 2015)
